The structures appear in SMILES notation.

A short description of this data set: Toxicity liver stage against HepG2, at 10uM. The class given is cell-based. More on the design: test concentration 10 uM, cell line HepG2-A16-CD81EGFP. Particulars: human, HepG2-A16-CD81EGFP cells; read-out: INHIBITION
In short, it runs like this: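 Uninfected HepG2-A16-CD81EGFP cells, 3 × 10^3 per well, 1536-well, plated on prespotted compound at 10 μM final, parasite-free screening media added to match infected plates; puromycin 10 μM positive, DMSO 0.5% negative; run in parallel with 48 h PbLuc assay at 37 °C, 5% CO2; viability by CellTiter-Glo luminescence, normalized to controls.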
In the case of `CCN1CCN(Cc2coc(-c3cccc(F)c3)n2)CC1`, the cytotoxicity at 10 µM was -7.75%.
For the molecule `CC(C)(C)CN1CCOC[C@H]1c1nc(-c2cccc(F)c2)c[nH]1`, the cytotoxicity at 10 µM is -3.79%.
The result for `Cn1nc(-c2ccc(Cl)cc2)c(Br)c1C(=O)O` reads -46.8%.
The value for `CC(=O)Nc1ccc(OCc2noc(C(=O)N3CCCCCC3)n2)cc1` was -23%.
For the molecule `Cc1ccc(NC(=O)Cn2ncc(SCC(N)=O)c(Cl)c2=O)c(F)c1`, the cytotoxicity at 10 µM is -7.21%.
`Cc1nccn1CC1CCN(C(=O)Cc2ccccc2)CC1`: the cytotoxicity at 10 µM was -17%.
For `O=C(Nc1nc2c(s1)CN(S(=O)(=O)C1CC1)CC2)Nc1ccccc1F`, the cytotoxicity at 10 µM is -1.34%.
As to `O=C(NCCn1ccc(-c2ccncc2)n1)c1ccc2c(c1)OCO2`, the cytotoxicity at 10 µM worked out at 6.03%.
In the case of `Cc1cccc(CN2CCc3[nH]nc(C(=O)N4CCOCC4)c3C2)n1`, the cytotoxicity at 10 µM worked out at 6.31%.
For `O=C1[C@H]2CN(c3ncccn3)C[C@H]2CN1CC1CC1`, the cytotoxicity at 10 µM came out at 4.41%.
For the molecule `O=C(O)c1nnn(-c2cccc(C(F)(F)F)c2)c1-c1ccncc1`, the cytotoxicity at 10 µM was determined as 4.76%.
The result for `c1ccc(N2CCC(c3ccncc3)CC2)cc1` reads 8.45%; that for `CN1CCCC(c2cccc(-c3cccc(Cl)c3)n2)C1` (stereo not given), -9.58%; that for `CC(C)(C)n1nnnc1CN(CCc1ccccc1)Cc1ccccc1`, 4.91%.
For `Cc1c[nH]nc1C1CCN(C(=O)C2CCCC2)C1` (stereo not given), the cytotoxicity at 10 µM is 0.631%.
As to `Cc1cccc(Nc2cccc(C3CCCN(Cc4ncc[nH]4)C3)n2)n1` (stereo not given), the cytotoxicity at 10 µM was -24.1%.
The value for `Cc1ccc(S(=O)(=O)N2C[C@H]3C[C@H](NC(=O)c4cc[nH]n4)[C@H]3C2)cc1` was 81.4%.
Regarding `O=C(Cc1ccc2c(c1)CCCC2)N[C@@H]1CC[C@@H](n2ccnc2)[C@@H]1O`, the cytotoxicity at 10 µM is -5.69%.
Take `CCCN1CCN(C(=O)c2cccnc2)CC1`: the cytotoxicity at 10 µM is -48.5%.
The value for `CC(Cn1cncn1)NC(=O)NCC(C)(C)c1ccc(F)cc1` (stereo not given) was 13.6%; that for `Cc1csc(C2(NC(=O)NCCN3CCOCC3)CCCC2)n1` was -3.55%.
On to `Cn1cccc1C(=O)NC1CCN(c2ccc(OC(F)(F)F)cc2)CC1`, for which the cytotoxicity at 10 µM turned out to be 4.87%.
As for `COCCNc1ccccc1CNC(=O)NCc1ccc(C)s1`, the cytotoxicity at 10 µM was determined as 4.38%.
For `Cc1c(NCc2ccccc2C#N)cccc1S(=O)(=O)NC1CC1`, the cytotoxicity at 10 µM came out at 30.4%.
The value for `O=C(CCn1ccc2ccccc21)N1CCN(Cc2cccnc2)CC1` was 0.951%; that for `CCc1ccc(C2COCCN2C(=O)Nc2ccc(C#N)cc2)o1` (stereo not given) was -0.0554%; that for `COc1ccc(-n2cnnc2SCC(=O)NC(C)C)cn1` was 14%.
Take `Cc1ccc(N2CCCC(NCCS(C)(=O)=O)C2)nn1` (stereo not given): the cytotoxicity at 10 µM was -5.26%.
Turning to `Fc1ccc(CNCCn2cccn2)c(Cl)c1`, the cytotoxicity at 10 µM is -1.26%.
`CCOC(C)c1noc(CN2CCN(c3nnc(C)s3)CC2)n1` (stereo not given): the cytotoxicity at 10 µM is -11.1%.
Turning to `Cc1nc(C)c(C(=O)NCCOc2ccc(C(F)(F)F)cn2)o1`, the cytotoxicity at 10 µM came to 2.42%.
Turning to `CC(C)CC(Cc1cccc(Br)c1)C(=O)O` (stereo not given), the cytotoxicity at 10 µM is 13.8%.
As to `Cc1cc(N(C)CCOc2ccccc2F)nc(N)n1`, the cytotoxicity at 10 µM was 20.1%.
The value for `COc1cccc(N2CCC(CNc3cc(C)nc4ncnn34)C2)c1` (stereo not given) was 59.7%.
For `CCCN(CCc1ccccn1)C(=O)CCc1cnn(C)c1`, the cytotoxicity at 10 µM was -2.84%.
On to `CC(=O)N1CCN(C2CCc3ccccc32)CC1` (stereo not given), for which the cytotoxicity at 10 µM is -44.7%.
The value for `Cc1ccc(CN(C)C(=O)c2cnsn2)cc1` was -16.4%; that for `COc1cc(N2C[C@@H]3COC[C@@H](Cc4nc(C)no4)[C@@H]3C2)ncn1` was -105%; that for `O=C(c1cscn1)N1C[C@H]2CCC[C@@]2(COCc2ccccn2)C1` was -103%.
Regarding `O=C(c1ccoc1)N1CCc2c(COCC3CC3)cncc2C1`, the cytotoxicity at 10 µM was -76.9%.
On to `COCCC(=O)N1CC[C@H]2O[C@@H](C)C[C@H]2C1`, for which the cytotoxicity at 10 µM was -72.4%.
As for `Cc1nc(NCC2CC2)nc2c1COCC21CCN(S(=O)(=O)C2CC2)C1` (stereo not given), the cytotoxicity at 10 µM is -84.8%.
`COCC1CN(C(=O)Cc2cccs2)Cc2c1cnn2C` (stereo not given): the cytotoxicity at 10 µM is -65.6%.
`O=C(NC1CCC1)C1=NOC2(CCN(Cc3ccc(F)cc3)C2)C1` (stereo not given): the cytotoxicity at 10 µM was -67.7%.
`CCO[C@@H]1CO[C@@]2(CCCN(S(=O)(=O)c3ccccc3)C2)C1`: the cytotoxicity at 10 µM is -77.2%.
As to `CSc1ncccc1C(=O)N1CCCC1c1ccc(C(=O)N(C)C)s1` (stereo not given), the cytotoxicity at 10 µM is 6.45%.
`Cn1nnnc1SCCNC1CCN(c2ccc3c(c2)OCO3)CC1`: the cytotoxicity at 10 µM is 3.07%.
With `CCc1cc(CN2CCCCC2c2ccc(F)cc2)on1` (stereo not given), the cytotoxicity at 10 µM is -2.45%.
The value for `CC(C)N(C)S(=O)(=O)c1ccc2c(c1)CCN(C(=O)c1cscn1)C2` was 8.48%.
As for `CC(C)c1nc(CN(C)C(=O)c2ccc(CN3CCCCC3)cc2)cs1`, the cytotoxicity at 10 µM is -6.1%.
`CCCN1CCN(S(=O)(=O)c2ccccc2OC)[C@H]2CS(=O)(=O)C[C@H]21`: the cytotoxicity at 10 µM is -3.56%.
As to `C=C(C)COc1cccc(C(=O)N2CCC(O)(c3ccccc3)CC2)c1`, the cytotoxicity at 10 µM was -44.9%.
Turning to `CCCn1nc(C)c(CN2CC3(CCOC3)CCC2=O)c1C` (stereo not given), the cytotoxicity at 10 µM stood at 4.28%.
For the molecule `CN1CCC(Cc2nc(-c3ccnn3C)n(Cc3ccccc3)n2)CC1`, the cytotoxicity at 10 µM came to 44.1%.
The value for `c1cc(CN2CCC(c3nnc4n3CCCCC4)CC2)c2nonc2c1` was -1.08%; that for `CC(C)c1nccn1C(C)C(=O)N1CCN(c2ccccc2Cl)CC1` (stereo not given) was 3.54%; that for `CC(C)c1ocnc1C(=O)NC(c1nnc2n1CCNCC2)C(C)C` (stereo not given) was -9.72%.
On to `COc1cccc(CCC2CCCN(Cc3ncc[nH]3)C2)c1` (stereo not given), for which the cytotoxicity at 10 µM came to 1.13%.
Take `Cc1cccc(N2CCC(N3CCC4(CN(C)C(=O)O4)C3)CC2)c1C` (stereo not given): the cytotoxicity at 10 µM was -11.8%.
Regarding `CCc1cnc(N)nc1NCCCn1cc(Cl)cn1`, the cytotoxicity at 10 µM was found to be 3.5%.
Turning to `COc1ccc(-n2cnnc2CC2CCNCC2)cc1`, the cytotoxicity at 10 µM is -5.53%.
The value for `CCc1csc(CNc2nc3c(s2)c(C)nn3C)n1` was -35.5%; that for `CN1CCN([C@H]2CCN(C(=O)c3cc(Cl)cn3C)C[C@H]2CCCO)CC1` was 0.174%; that for `O=C(NC1CC1)C1CN(c2nc3ccccc3s2)CCN1` (stereo not given) was -49.4%.
As for `CCN(C)S(=O)(=O)N[C@H]1CN(c2ccc(F)cn2)C[C@@H]1C(C)C`, the cytotoxicity at 10 µM was 10.8%.
The value for `COCCN1CCC(CN(C)c2nc3c(s2)c(C)nn3C)CC1` was 0.992%.
In the case of `CCC(=O)Nc1cccc(OCC(=O)N(C)Cc2nccn2CC)c1`, the cytotoxicity at 10 µM is 3.96%.
As for `C1Cc2nc(CCNc3nc(C4CC4)nc4c3CCNCC4)sc2C1`, the cytotoxicity at 10 µM is -10.4%.
Regarding `COc1ccc(OCc2cc(C(=O)N3CCN[C@H](C)C3)n[nH]2)c(Cl)c1`, the cytotoxicity at 10 µM is -11.7%.
The result for `Cc1cc(Br)c(O)c(-c2nc(N3CCCCC3)sc2C)c1` reads -7.13%; that for `CC(=O)N1C[C@@H](c2ccsc2)[C@@H]2CN(Cc3cccc(Cl)c3)CC[C@@H]21`, 13.1%.
In the case of `CCOCCCn1c(NC(=O)c2cc(C)on2)nc2ccccc21`, the cytotoxicity at 10 µM is -31.3%.
For `Cc1nn(C)c(N(C)C)c1CNCCC(=O)NC1CCCC1`, the cytotoxicity at 10 µM was -3.37%.
The value for `CCCc1noc(CCCC(=O)N2CCCC2c2cnn(C)c2)n1` (stereo not given) was 6.32%.
The result for `Cc1cn2c(n1)CCC(NC(=O)c1[nH]nc(C)c1Br)C2` (stereo not given) reads -17.6%; that for `CCN(Cc1nc2c(cnn2C)c(=O)[nH]1)c1cc(C)cc(C)c1`, -5.83%; that for `COCCc1noc(CN2CCCC2Cn2nc(C)nc2C)n1` (stereo not given), -1.39%.
The value for `c1cnnc(N2CCCC2CNc2ncnc3ccccc23)c1` (stereo not given) was 2.33%; that for `CC1(C)CC(N(Cc2cccnc2)Cc2cccnc2)CC(C)(C)N1` was 1.3%.
Take `CO[C@@H]1CO[C@@]2(CCCN(Cc3nc(C)cs3)C2)C1`: the cytotoxicity at 10 µM was -138%.
For `CN1CCN(C(=O)Cc2ccsc2)Cc2cccnc21`, the cytotoxicity at 10 µM was -1.16%.
In the case of `Cn1nc(C2CCCN(Cc3ccccc3)C2)c2nccnc21` (stereo not given), the cytotoxicity at 10 µM was -9.05%.
Take `CC[C@@H]1N(CC2CC2)CCC[C@]12CCC(=O)N2`: the cytotoxicity at 10 µM came to 15.4%.
As for `N#Cc1ccc(N2CCCC3(CCN(c4cncnc4)C3=O)C2)nc1` (stereo not given), the cytotoxicity at 10 µM was -97.6%.
On to `COc1ccc(CN2C[C@@H]3CN(Cc4cccnc4)CCO[C@@H]3C2)cc1`, for which the cytotoxicity at 10 µM stood at 10.3%.
Take `Cc1occc1C(=O)N1C[C@@H]2OCCN(CCN3CCCC3)[C@@H]2C1`: the cytotoxicity at 10 µM is -76.1%.
On to `c1cncc(OC[C@@H]2CCC[C@@]23CN(Cc2nccs2)CCO3)c1`, for which the cytotoxicity at 10 µM was -63.3%.
Turning to `Cn1ncc2c1CN(C(=O)Cc1ccccn1)CC2COCC1CC1` (stereo not given), the cytotoxicity at 10 µM was -73.6%.
For the molecule `CN(C)c1nccc(N2CCO[C@H]3CN(Cc4ccsc4)C[C@H]32)n1`, the cytotoxicity at 10 µM was 8.93%.
As for `Cc1ccc(CN2Cc3nccn3CC(CN(C)C)C2)s1` (stereo not given), the cytotoxicity at 10 µM was -82.4%.
For the molecule `Cc1occc1C(=O)N1CCC2(CCN(Cc3ccccn3)C2=O)C1` (stereo not given), the cytotoxicity at 10 µM is -152%.
Consider `CC(C)COC1CC2(CCN(C(=O)Cc3ccccn3)CC2)C1`, for which the cytotoxicity at 10 µM is -113%.
In the case of `CCC1=NN2C(=N)C(=Cc3cccn3-c3ccc(Br)cc3)C(=O)N=C2S1`, the cytotoxicity at 10 µM is -7.83%.
Turning to `Cc1nnc(CN2C[C@@H]3CC[C@H]2CN(C2Cc4ccccc4C2)C3)o1`, the cytotoxicity at 10 µM was -1.06%.
In the case of `CN(C)C(=O)[C@H]1C[C@H]2CN(CCc3ccccc3)C[C@@H]1O2`, the cytotoxicity at 10 µM is -94.2%.

The values are drawn from ChEMBL document CHEMBL4513216, “Probing the Open Global Health Chemical Diversity Library for Multistage-Active Starting Points for Next-Generation Antimalarials” (ACS Infect Dis, 2020).
